Drawing on ChEMBL document CHEMBL4513216, “Probing the Open Global Health Chemical Diversity Library for Multistage-Active Starting Points for Next-Generation Antimalarials” (ACS Infect Dis, 2020), this text covers cytotoxicity for 39 compounds.

A short description of this data set: Toxicity liver stage against HepG2, at 10uM. It counts as cell-based. More on the design: test concentration 10 uM, cell line HepG2-A16-CD81EGFP. Particulars: human, HepG2-A16-CD81EGFP cells; read-out: INHIBITION
A digest of the protocol: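 Uninfected HepG2-A16-CD81EGFP cells, 3 × 10^3 per well, 1536-well, plated on prespotted compound at 10 μM final, parasite-free screening media added to match infected plates; puromycin 10 μM positive, DMSO 0.5% negative; run in parallel with 48 h PbLuc assay at 37 °C, 5% CO2; viability by CellTiter-Glo luminescence, normalized to controls.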
For `O=S(=O)(c1c(F)cccc1F)N1CCC(Cn2cccn2)CC1`, the cytotoxicity at 10 µM is -11.9%.

As to `Cc1nnc(C[C@@H]2COC[C@H]3CN(C(=O)C4=CCCC4)C[C@@H]23)o1`, the cytotoxicity at 10 µM is -5.86%.

In the case of `CC(C)CNC(=O)c1cc2c(s1)CCN2Cc1cccnc1`, the cytotoxicity at 10 µM was -6.16%.

Consider `Cn1cc(CN2CCO[C@H]3C(Cn4cccn4)CC[C@@H]32)cn1` (some centres undefined), for which the cytotoxicity at 10 µM is -3.12%.

For `O=C(CC1CCCC1)NCCn1ccc(-c2ccncc2)n1`, the cytotoxicity at 10 µM was 5.97%.

As to `CCc1nnc(Nc2cccc(C3CCN(c4cnccn4)CC3)n2)s1`, the cytotoxicity at 10 µM is -26.5%.

Turning to `CCCC(=O)N1CCC(c2cc3n(n2)[C@@H](C(F)(F)F)C[C@@H](C)N3)CC1`, the cytotoxicity at 10 µM is -10.3%.

With `O=c1[nH]c2ccccc2cc1CNCCCN1CCOCC1`, the cytotoxicity at 10 µM was -17.5%.

As for `O=C1NCC2(CCCN(Cc3ccncc3)C2)Oc2ccccc21` (centres undefined), the cytotoxicity at 10 µM was -13.8%.

`O=C(O)C1(Cc2cc(-c3cccc(F)c3)no2)CCOCC1`: the cytotoxicity at 10 µM was -4.97%.

In the case of `O=C(c1ccnnc1)N1C[C@@H]2CC[C@H](Oc3cccc(F)c3)[C@@H]2C1`, the cytotoxicity at 10 µM was 2.37%.

For `COC(=O)CNC(=O)CCc1cc(Cl)cs1`, the cytotoxicity at 10 µM is -5.31%.

`N#Cc1ccc(SCCC(=O)O)cc1`: the cytotoxicity at 10 µM is -2.85%.

`Cn1nc(Br)c2c(NCCS(N)(=O)=O)ncnc21`: the cytotoxicity at 10 µM was 15.8%.

Consider `O=C1CC(C(=O)NCCN2CCOC2=O)c2cc(F)ccc2N1` (centres undefined), for which the cytotoxicity at 10 µM was -0.511%.

On to `Cc1ccc(CN(CCN(C)C)Cc2nc3ccccc3[nH]2)s1`, for which the cytotoxicity at 10 µM is 3.34%.

Turning to `COc1cccc(-c2cc(CN)ccc2F)c1F`, the cytotoxicity at 10 µM is -12.4%.

Turning to `CN(C)S(=O)(=O)N1CC[C@]2(O)CCN(c3cc(C#N)ccn3)C[C@@H]2C1`, the cytotoxicity at 10 µM is 12.3%.

As for `Cc1ncc(S(C)(=O)=O)c(N2CCCN(Cc3ccccn3)CC2)n1`, the cytotoxicity at 10 µM worked out at 1.46%.

In the case of `CN(C)CCN1CC2(CCCN(c3ccc(Cl)cn3)C2)CCC1=O` (centres undefined), the cytotoxicity at 10 µM was 2.69%.

As to `O=C1CCC2(CCCN(c3ncc(Cl)cc3F)C2)CN1CC1CC1` (centres undefined), the cytotoxicity at 10 µM stood at 5.98%.

Regarding `Cc1ccc(CN2CCN(c3ncccc3C(N)=O)CC2CCO)cc1` (centres undefined), the cytotoxicity at 10 µM is -13.3%.

`CNS(=O)(=O)CCNc1cc(C)nc2cc(C)nn12`: the cytotoxicity at 10 µM was 6.95%.

With `Cc1ocnc1C(=O)N1CC[C@@]2(O)CCN(C(=O)N3CCCC3)C[C@H]2C1`, the cytotoxicity at 10 µM is -7.96%.

For `CCCc1cc(=O)[nH]c(-c2cccc(CN3CCN4CCCC4C3)c2)n1` (centres undefined), the cytotoxicity at 10 µM was -15.2%.

Turning to `COCC[C@]1(O)CCN(C2CCN(C(=O)C3CCC3)CC2)C[C@H]1C`, the cytotoxicity at 10 µM stood at 0.866%.

For `CC(C)c1nnc2n1CCN(CC(=O)Nc1sccc1C#N)C2`, the cytotoxicity at 10 µM was -2.6%.

On to `COc1ccccc1OCCN1CCC(N2CCNC2=O)CC1`, for which the cytotoxicity at 10 µM is -3.19%.

With `N#Cc1cn(C2CC2)c(=O)n(CC(O)c2ccccc2F)c1=O` (centres undefined), the cytotoxicity at 10 µM was determined as 3.97%.

Take `Cc1cnn(CC2CN(CC(=O)Nc3sccc3C#N)CCO2)c1` (centres undefined): the cytotoxicity at 10 µM is -0.935%.

Take `COCc1ccccc1C(=O)N1CCCC(n2nc(C)cc2C)C1` (centres undefined): the cytotoxicity at 10 µM was -10.5%.

Regarding `Cc1nn(C)c(Cl)c1C(=O)NCC(c1ccsc1)N(C)C` (centres undefined), the cytotoxicity at 10 µM is -10%.

Turning to `Cc1ccc(CNC(=O)NCc2csc(C)n2)cn1`, the cytotoxicity at 10 µM was -8.24%.

Regarding `CN(C)c1ccc(C(=O)N2CCN(C(=O)N3CCCCC3)CC2)nn1`, the cytotoxicity at 10 µM is -9.14%.

With `CN(Cc1nc2c(cnn2C)c(=O)[nH]1)Cc1ccc(F)cc1F`, the cytotoxicity at 10 µM was -1.29%.

As to `COc1cc(CNC(C)Cn2cccn2)cc(OC)c1OC` (centres undefined), the cytotoxicity at 10 µM was -4.23%.

Turning to `COCCN1CCc2c(cnc(-c3ccccc3)c2C(=O)O)C1`, the cytotoxicity at 10 µM came to 2.24%.

On to `Cc1nc(CN2C(=O)CC3(CCN(C(N)=O)CC3)c3ccccc32)cs1`, for which the cytotoxicity at 10 µM is -1.4%.

Turning to `O=C(NC1CCCCC1)N1CCC(n2cc3[nH]cccc-3c2=O)CC1`, the cytotoxicity at 10 µM was -5.01%.
